Results published in ChEMBL document CHEMBL1141340, “Protein phosphatase inhibitors isolated from Spongia irregularis collected in Papua New Guinea” (J Nat Prod, 2007).
pIC50: −log10 of the molar value. Activity calls are given as the source filed them. No cut-off for these calls is given here.

Assays:
[1] = Inhibition of calcineurin
[2] = Inhibition of PP1c
Outline: (§1)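 Enzyme source was purified catalytic subunits of protein phosphatases PP-1 and PP-2A. Results are reported as IC50.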

[3] = Inhibition of PP2A; outline: as §1

pIC50 [1] | pIC50 [2] | pIC50 [3] | Activity [1] | SMILES
3.64 | 4.44 | – | – | C[C@@H]1CC[C@@H]2C(=CCCC2(C)C)[C@]1(C)CCC(CCCc1ccoc1)COP(=O)(O)O (stereo partly specified)
4.16 | 4.19 | 3.85 | – | C[C@@H]1CC[C@@H]2C(=CCCC2(C)C)[C@]1(C)CCC(CCCc1ccoc1)COS(=O)(=O)O (stereo partly specified)
4.23 | – | – | – | CC(C)CCN1CC=C(CCCC(CC[C@@]2(C)C3=CCCC(C)(C)[C@@H]3CC[C@H]2C)COS(=O)(=O)O)C1=O (stereo partly specified) [IREGULARASULFATE]

Further lines, the compound ahead of its results:

SMILES | pIC50 [1] | pIC50 [2] | pIC50 [3] | Activity [1]
CC1=CCCC(C)(C)C1CC/C(C)=C/CCC(CCCc1ccoc1)COP(O)(O)=S (stereo unspecified) | 4.15 | – | – | –
CC1=CCCC(C)(C)C1CC/C(C)=C/CCC(CO)CCCc1ccoc1 (stereo unspecified) | – | – | – | inactive
CC1=CCCC(C)(C)C1CC/C(C)=C/CCC(CCCc1ccoc1)COS(=O)(=O)O (stereo unspecified) [HIPPOSULFATE C] | 4.18 | 4.15 | 3.89 | –
